Data set [1] has as its system Mus musculus. Kind of data set: Ratio of LD50 in sc dosed mouse to ED50 in sc dosed mouse by writhing test.
Data set [2] concerns Mus musculus. The data set can be described thus: Ratio of morphine hydrochloride ED50 to compound ED50 for sc dosed mouse assessed as inhibition of phenylquinone-induced writhing. The class given is functional.
For data set [3], the system named is Mus musculus. The data set can be described thus: Analgesic activity in sc dosed mouse by tail clip method. The class given is functional.
For data set [4], the species on record is Mus musculus. The data set can be described thus: Inhibition of morphine-induced analgesia in mouse by tail clip method. The class given is functional. The method in brief:
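Mice dosed subcutaneously; morphine antagonism measured as suppression of morphine analgesia by a tail-clip-based procedure. AD50 in mg/kg estimated by graphical evaluation of log dose-response curves.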

In data set [5] the test system is Mus musculus. Kind of data set: Analgesic activity in sc dosed mouse by hot plate method. The class given is functional. In general terms: Thermal pain tests record how soon the animal reacts.
For data set [6], the system named is Mus musculus. The data set can be described thus: Analgesic activity in sc dosed mouse assessed as inhibition of phenylquinone-induced writhing. The class given is functional.
Data set [7] can be described thus: Toxicity in sc dosed mouse. The class given is organism-based. The following applies: in vivo. The method in brief:
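Acute toxicity in mice, expressed as LD50 calculated by the Litchfield and Wilcoxon method.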

Here are results for six compounds from ChEMBL document CHEMBL3244325, “Diastereoisomeric N-tetrahydrofurfurylnoroxymorphones with opioid agonist--antagonist properties” (J Med Chem, 1977).

Usually ED50 stands for the dose that gives a 50% effect, or the effect in half of the subjects. The LD50 is the dose at which mortality reaches 50%. High values mean a less toxic substance, low ones a more toxic substance. For `Cl.O=C1CC[C@@]2(O)[C@H]3Cc4ccc(O)c5c4[C@@]2(CCN3C[C@H]2CCCO2)[C@H]1O5`, in data set [1], the “Ratio LD50/ED50” value came out at 47750. Moreover, the “Ratio ED50” value in data set [2] is listed as 25. For the same compound, the ED50 in data set [3] amounted to 200 mg/kg; in data set [5], 1.9 mg/kg; in data set [6] it was 0.02 mg/kg. This compound also gave an AD50 in data set [4] of 4 mg/kg. Also, the LD50 in data set [7] was 955 mg/kg.
With `Cl.O=C1CC[C@@]2(O)[C@H]3Cc4ccc(O)c5c4[C@@]2(CCN3C[C@@H]2CCCO2)[C@H]1O5`, the AD50 in data set [4] worked out at 5 mg/kg. Also, the LD50 in data set [7] came out at 810 mg/kg.
On to `CN1CC[C@]23c4c5ccc(O)c4O[C@H]2[C@@H](O)C=C[C@H]3[C@H]1C5.Cl` [MORPHINE HYDROCHLORIDE], for which the results for the ED50 in data set [3], in data set [5] and in data set [6] were 11 mg/kg, 1.2 mg/kg and 0.5 mg/kg, respectively.
For the compound `C=CCN1CC[C@]23c4c5ccc(O)c4O[C@H]2[C@@H](O)C=C[C@H]3[C@H]1C5.Cl` [NALORPHINE HYDROCHLORIDE], the AD50 in data set [4] was determined as 1 mg/kg. Also, the 50% effective dose (ED50) in data set [6] stood at 0.5 mg/kg. The compound also returned an LD50 in data set [7] of 560 mg/kg.
The compound `C=CCN1CC[C@]23c4c5ccc(O)c4O[C@H]2C(=O)CC[C@@]3(O)[C@H]1C5.Cl` [NALOXONE HYDROCHLORIDE] yielded an AD50 in data set [4] of 0.03 mg/kg. The LD50 in data set [7] amounted to 286 mg/kg.
Compound `CC(C)=CCN1CCC2(C)c3cc(O)ccc3CC1C2C.Cl` (stereo not given) [PENTAZOCINE HYDROCHLORIDE] yielded an AD50 in data set [4] of 8 mg/kg. Further, the median effective dose (ED50) in data set [6] came to 1.4 mg/kg. Also, the LD50 in data set [7] worked out at 220 mg/kg.
